# Experimental data from ChEMBL document CHEMBL1765056, “Cytotoxic oleanane-type saponins from Albizia inundata” (J Nat Prod, 2011).
# Activity calls are given as the source filed them. No cut-off for these calls is given here.
# Experiments:
# Format in all cases: functional, cell-based
# B16-F10 [1] = test: Cytotoxicity against mouse B16F10 cells harboring BRAF […] mutation assessed as cell viability by MTS assay
# Procedure, shortened: (§1)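 Pure compounds tested at five concentrations from 50 nM to 20 uM. Readout is MTS viability, with IC50 derived per cell line. JMAR and MDA1986 are head and neck squamous carcinoma lines. B16F10 is a murine melanoma line and SKMEL28 a human melanoma line, both BRAF V600E; SKMEL28 also carries a PTEN mutation.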
# [2] = Cytotoxicity against human JMAR cells assessed as cell viability by MTS assay; procedure, shortened: as §1
# SK-MEL-28 [3] = test: Cytotoxicity against human SK-MEL-28 cells harboring BRAF […]/PTEN mutation assessed as cell viability by MTS assay; procedure, shortened: as §1
# [4] = Cytotoxicity against human MDA1986 cells assessed as cell viability by MTS assay; procedure, shortened: as §1
# B16-F10 [5] = test: Cytotoxicity against mouse B16F10 cells harboring BRAF […] mutation assessed as membrane disintegration by phase contrast microscopy
# Procedure, shortened: (§2)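 Cells treated with increasing concentrations of saponins, then examined by phase-contrast microscopy for membrane disintegration.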
# SK-MEL-28 [6] = test: Cytotoxicity against human SK-MEL-28 cells harboring BRAF […]/PTEN mutation assessed as membrane disintegration by phase contrast microscopy; procedure, shortened: as §2
# Homo sapiens = species on record: Homo sapiens; test: Cytotoxicity against human MDA1986 cells assessed as membrane disintegration by phase contrast microscopy; procedure, shortened: as §2
# JMAR = test: Cytotoxicity against human JMAR cells assessed as membrane disintegration by phase contrast microscopy; procedure, shortened: as §2
SMILES,IC50 (B16-F10 [1]),IC50 [2],IC50 (SK-MEL-28 [3]),IC50 [4],Activity (B16-F10 [5]),Activity (SK-MEL-28 [6]),Activity (Homo sapiens),Activity (JMAR)
CC(=O)N[C@H]1[C@H](O[C@H]2CC[C@]3(C)[C@H]4CC=C5[C@@H]6CC(C)(C)[C@@H]7C[C@]6(C(=O)O7)[C@H](O)C[C@@]5(C)[C@]4(C)CC[C@H]3C2(C)C)O[C@H](CO[C@@H]2OC[C@H](O)[C@H](O)[C@H]2O[C@@H]2OC[C@H](O)[C@H](O)[C@H]2O)[C@@H](O)[C@@H]1O,> 20 µM,> 20 µM,> 20 µM,> 20 µM,–,–,–,–
CC1(C)CC[C@]2(C(=O)O)CC[C@]3(C)C(=CC[C@@H]4[C@@]5(C)CC[C@H](O[C@@H]6O[C@H](CO[C@@H]7OC[C@H](O)[C@H](O)[C@H]7O[C@@H]7OC[C@@H](O)[C@H](O)[C@H]7O)[C@@H](O)[C@H](O)[C@H]6O)C(C)(C)[C@@H]5CC[C@]43C)[C@@H]2C1 [PITHEDULOSIDE C],6.9 µM,10.1 µM,8.6 µM,9 µM,inactive,inactive,inactive,inactive
CC1(C)CC[C@]2(C(=O)O)[C@H](O)C[C@]3(C)C(=CC[C@@H]4[C@@]5(C)CC[C@H](O[C@@H]6O[C@H](CO[C@@H]7OC[C@H](O)[C@H](O)[C@H]7O[C@@H]7OC[C@@H](O)[C@H](O)[C@H]7O)[C@@H](O)[C@H](O)[C@H]6O[C@@H]6O[C@H](CO)[C@@H](O)[C@H](O)[C@H]6O)C(C)(C)[C@@H]5CC[C@]43C)[C@@H]2C1,> 20 µM,> 20 µM,> 20 µM,> 20 µM,–,–,–,–
CC1(C)CC[C@]2(C(=O)O)CC[C@]3(C)C(=CC[C@@H]4[C@@]5(C)CC[C@H](O[C@@H]6O[C@H](CO)[C@@H](O)[C@H](O)[C@H]6O[C@@H]6O[C@H](CO)[C@@H](O)[C@H](O)[C@H]6O)C(C)(C)[C@@H]5CC[C@]43C)[C@@H]2C1 [ACUTOSIDE A],> 20 µM,> 20 µM,> 20 µM,> 20 µM,–,–,–,–
CC1(C)CC[C@]2(C(=O)O)[C@H](O)C[C@]3(C)C(=CC[C@@H]4[C@@]5(C)CC[C@H](O[C@@H]6O[C@H](CO[C@@H]7OC[C@H](O)[C@H](O)[C@H]7O[C@@H]7OC[C@H](O)[C@H](O)[C@H]7O)[C@@H](O)[C@H](O)[C@H]6O[C@@H]6O[C@H](CO)[C@@H](O)[C@H](O)[C@H]6O)C(C)(C)[C@@H]5CC[C@]43C)[C@@H]2C1,> 20 µM,> 20 µM,> 20 µM,> 20 µM,–,–,–,–
CC(=O)N[C@H]1[C@H](O[C@H]2CC[C@]3(C)[C@H]4CC=C5[C@@H]6CC(C)(C)CC[C@]6(C(=O)O)[C@H](O)C[C@@]5(C)[C@]4(C)CC[C@H]3C2(C)C)O[C@H](CO[C@@H]2OC[C@H](O)[C@H](O)[C@H]2O)[C@@H](O)[C@@H]1O,5.1 µM,2.8 µM,9.2 µM,1.8 µM,inactive,inactive,inactive,inactive
CC(=O)N[C@H]1[C@H](O[C@H]2CC[C@]3(C)[C@H]4CC=C5[C@@H]6CC(C)(C)[C@@H]7C[C@]6(C(=O)O7)[C@H](O)C[C@@]5(C)[C@]4(C)CC[C@H]3C2(C)C)O[C@H](CO[C@@H]2OC[C@H](O)[C@H](O)[C@H]2O[C@@H]2OC[C@@H](O)[C@H](O)[C@H]2O)[C@@H](O)[C@@H]1O [PROSAPOGENIN 4],> 20 µM,> 20 µM,> 20 µM,> 20 µM,–,–,–,–
CC1(C)CC[C@]2(C(=O)O)CC[C@]3(C)C(=CC[C@@H]4[C@@]5(C)CC[C@H](O[C@@H]6O[C@H](CO[C@@H]7OC[C@H](O)[C@H](O)[C@H]7O[C@@H]7OC[C@H](O)[C@H](O)[C@H]7O)[C@@H](O)[C@H](O)[C@H]6O)C(C)(C)[C@@H]5CC[C@]43C)[C@@H]2C1,6.3 µM,11.5 µM,8.1 µM,8.2 µM,inactive,inactive,inactive,inactive
CC(=O)N[C@H]1[C@H](O[C@H]2CC[C@]3(C)[C@H]4CC=C5[C@@H]6CC(C)(C)CC[C@]6(C(=O)O)CC[C@@]5(C)[C@]4(C)CC[C@H]3C2(C)C)O[C@H](CO[C@@H]2OC[C@H](O)[C@H](O)[C@H]2O)[C@@H](O)[C@@H]1O,4.7 µM,8.7 µM,12.4 µM,7.3 µM,inactive,inactive,inactive,inactive
